Experimental data published in ChEMBL document CHEMBL1127570, “Synthesis and anticonvulsant properties of new benzylpyridazine derivatives” (J Med Chem, 1994).

Key:
Mus musculus [1] = species: Mus musculus; experiment: Anticonvulsant activity in mice using the maximal electroshock seizure test.; format: functional
Outline: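 Oral dosing of mice 30 min before maximal electroshock via corneal electrodes. Protection is abolition of the hind limb tonic extensor component.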

Mus musculus [2] = experiment: Locomotor activity in maximal electroshock seizure+ indicates increase at 100 mg/kg; format: functional
Mus musculus [3] = experiment: Yohimbine induced seizures by administrating sc and the compound which do not exhibit at least one clonic seizure within 60 min was recorded; format: functional; conditions: 1 h
Outline: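 Mice, 10 per dose, dosed 30 min before yohimbine 45 mg/kg sc. Animals with no clonic seizure within 60 min were counted as protected. ED50 by Litchfield–Wilcoxon; chi-square with Yates correction.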

[4] = Central nervous system toxicity was performed by determining the median toxic dose in the rotarod test; format: organism-based; conditions: mouse, in vivo
Outline: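 Rotarod neurotoxicity in mice, oral dosing 30 min before assay. Failure to stay 3 min on a 3-cm wooden rod turning at 8 rpm counts as toxic.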

Mus musculus [5] = species: Mus musculus; experiment: (§1) Anticonvulsant activity against bicuculline induced seizures in mice; format: functional
Outline: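 Mice, 10 per dose. Test drug given 30 min before bicuculline 0.81 mg/kg iv; protection against clonic seizures recorded. Line 2: single oral dose of 100 mg/kg, given as percentage of animals protected. ED50 by Litchfield–Wilcoxon; chi-square with Yates correction.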

[6] = Protective index is the ratio between TD50 and ED50 values; format: functional
Outline: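 Protective index is rotarod TD50 divided by ED50. Both come from oral dosing in mice 30 min before test and are calculated by Litchfield–Wilcoxon.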

Mus musculus [7] = experiment: Tested for NMDLA induced seizures and protection against full generalized tonic seizures was recorded; Percentage of protection at 30 mg/kg per os.; conditions: po
Mus musculus [8] = experiment: Ability to prevent the tonic extensor component induced by 106.25 mg/kg sc of pentylenetetrazole; format: functional; conditions: route subcutaneous
Mus musculus [9] = experiment: Tested for the abolition of the hand leg tonic extensor component of the seizure induced by a 0.96 mg/kg sc injection of strychnine; format: functional; conditions: route subcutaneous
Outline: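 Mice tested 30 min after compound for abolition of the tonic extensor component from strychnine 0.96 mg/kg sc. Chi-square with Yates correction; ED50 by Litchfield–Wilcoxon.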

Mus musculus [10] = experiment: Anticonvulsant activity was measured using the maximal electroshock seizure test in mice. protection percentage at 100 mg/kg; format: functional; conditions: for % protection at 100 mg/kg: Mus musculus
Mus musculus [11] = experiment: Locomotor activity in maximal electroshock seizure. - indicates decrease at 100 mg/kg; format: functional
Mus musculus [12] = experiment: Tested for NMDLA induced seizures and protection against full generalized tonic seizures was recorded; Percentage of protection at 150 mg/kg per os.; format: functional; conditions: for ED50: Mus musculus, po
Outline: (§2)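 Compounds given 30 min before N-methyl-D,L-aspartate 345 mg/kg sc in mice. Protection against full generalized tonic seizures recorded. Chi-square with Yates correction.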

Mus musculus [13] = experiment: Yohimbine induced seizures by administrating sc and the compound which do not exhibit at least one clonic seizure within 60 min was recorded; Percentage of protection at 150 mg/kg per os.; format: functional; conditions: Mus musculus, sc, 1 h; route subcutaneous
Outline: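 Compound given 30 min before yohimbine 45 mg/kg sc in mice. Animals without at least one clonic seizure within 60 min count as protected. Chi-square with Yates correction.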

Mus musculus [14] = experiment: Ability to prevent the tonic extensor component induced by 106.25 mg/kg sc of pentylenetetrazole; Percentage of protection at 100 mg/kg per os.; format: functional
Outline: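 Mice dosed orally 30 min before pentylenetetrazole 106.25 mg/kg sc. Protection is block of the tonic extensor component. Groups of 10 mice per dose; chi-square with Yates correction; ED50 by Litchfield–Wilcoxon.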

Mus musculus [15] = species: Mus musculus; experiment: as §1; format: functional; remark: listed apart in the source
Outline: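 Mice given compound 30 min before bicuculline 0.81 mg/kg iv (procedure after Heyer). Protection against clonic seizures recorded. Groups of 10 mice per dose; chi-square with Yates correction.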

Mus musculus [16] = experiment: Tested for the abolition of the hand leg tonic extensor component of the seizure induced by a 0.96 mg/kg sc injection of strychnine; Percentage of protection at 100 mg/kg per os.; format: functional
Outline: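 Oral dose of 100 mg/kg in mice, 10 per dose, given 30 min before strychnine 0.96 mg/kg sc. Protection means abolition of the hind leg tonic extensor component, given as percentage of animals protected. Chi-square with Yates correction.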

Mus musculus [17] = experiment: Tested for NMDLA induced seizures and protection against full generalized tonic seizures was recorded; Percentage of protection at 100 mg/kg per os.; format: functional; conditions: po; outline: as §2

Work on Cc1nn2c(C)nnc2cc1Cc1ccccc1 yielded an ED50 (Mus musculus [1]) of 26 mg/kg and a Locomotor activity (Mus musculus [2]) of 47%.

Compound CN1C(=O)CN=C(c2ccccc2)c2cc(Cl)ccc21 [DIAZEPAM] has an ED50 (Mus musculus [1]) of 4 mg/kg, an ED50 (Mus musculus [3]) of 2.3 mg/kg and a TD50 [4] of 2.8 mg/kg. The ED50 (Mus musculus [5]) was 0.39 mg/kg, the PI [6] was 0.7 and the ED50 (Mus musculus [7]) was 30 mg/kg. The ED50 (Mus musculus [8]) was 0.5 mg/kg and the ED50 (Mus musculus [9]) was 1.1 mg/kg.

Work on Cc1nn2c(-c3ccccc3)nnc2cc1Cc1ccccc1 yielded an ED50 (Mus musculus [1]) of 108 mg/kg and a Locomotor activity (Mus musculus [2]) of 2%.

Work on Cc1nn2cc(-c3ccccc3)nc2cc1Cc1ccccc1 yielded an ED50 (Mus musculus [1]) of 105 mg/kg and a Locomotor activity (Mus musculus [2]) of 12%.

For Cc1nnc(NNC(=O)C(C)C)cc1Cc1ccccc1Cl, the % protection at 100 mg/kg (Mus musculus [10]) was 17% and the Locomotor activity (Mus musculus [11]) was -57%.

For Cc1nnc(NC(N)=O)cc1Cc1ccccc1, the ED50 (Mus musculus [1]) was 10.2 mg/kg, the ED50 (Mus musculus [12]) was 12.5 mg/kg and the ED50 (Mus musculus [13]) was 10 mg/kg. The TD50 [4] was 140 mg/kg, the PI [6] was 13.7 and the pct protection (Mus musculus [14]) was 20%. It also gave an ED50 (Mus musculus [15]) of 111 mg/kg, a Locomotor activity (Mus musculus [11]) of -5% and an ED50 (Mus musculus [9]) of 28 mg/kg.

Work on Cc1nn2c(C)nnc2cc1Cc1ccccc1Cl yielded an ED50 (Mus musculus [1]) of 30.5 mg/kg and a Locomotor activity (Mus musculus [11]) of -1%.

For CCCC(CCC)C(=O)[O-].[Na+] [VALPROATE SODIUM], the ED50 (Mus musculus [1]) was 112 mg/kg, the percent protection (Mus musculus [12]) was 0% and the ED50 (Mus musculus [13]) was 10 mg/kg. For the same compound, the TD50 [4] was 208 mg/kg, the PI [6] was 1.9 and the pct protection (Mus musculus [14]) was 20%. It also gave a percent protection (Mus musculus [16]) of 0% and a Locomotor activity (Mus musculus [11]) of -5%.

With Cc1nn2c(N)nnc2cc1Cc1ccccc1 the ED50 (Mus musculus [1]) was 22 mg/kg, the ED50 (Mus musculus [12]) was 14 mg/kg and the Locomotor activity (Mus musculus [2]) was 11%. It also gave an ED50 (Mus musculus [13]) of 20 mg/kg, a TD50 [4] of over 800 mg/kg and a PI [6] of 36.4. The pct protection (Mus musculus [14]) was 20%, the ED50 (Mus musculus [15]) was 94 mg/kg and the ED50 (Mus musculus [9]) was 35 mg/kg.

Cc1nn2cnnc2cc1Cc1c(Cl)cccc1Cl gave an ED50 (Mus musculus [1]) of 6.2 mg/kg, a Locomotor activity (Mus musculus [2]) of 13% and an ED50 (Mus musculus [3]) of 150 mg/kg. It also gave a TD50 [4] of 88 mg/kg, a PI [6] of 14.2 and a pct protection (Mus musculus [17]) of 12.5%. The ED50 (Mus musculus [15]) was 125 mg/kg, the ED50 (Mus musculus [8]) was 70 mg/kg and the ED50 (Mus musculus [9]) was 39.5 mg/kg.

Cc1nnc(NNC(=O)c2ccccc2)cc1Cc1ccccc1 gave a % protection at 100 mg/kg (Mus musculus [10]) of 17% and a Locomotor activity (Mus musculus [11]) of -62%.

Cc1nnc(NNC(=O)C(C)C)cc1Cc1ccccc1 gave a percent protection (Mus musculus [10]) of 0% and a Locomotor activity (Mus musculus [11]) of -67%.
